Consider 14 compounds from ChEMBL document CHEMBL1142238, “Highly efficient ligands for dihydrofolate reductase from Cryptosporidium hominis and Toxoplasma gondii inspired by structural analysis” (J Med Chem, 2007).

What is called IC50 is the midpoint of a concentration-inhibition curve. The low end stands for greater potency, the high end for weaker potency.

Test [1] addresses T1, Bifunctional dihydrofolate reductase-thymidylate synthase (Toxoplasma gondii) (UniProt Q07422).
T1 sequence (whole entry): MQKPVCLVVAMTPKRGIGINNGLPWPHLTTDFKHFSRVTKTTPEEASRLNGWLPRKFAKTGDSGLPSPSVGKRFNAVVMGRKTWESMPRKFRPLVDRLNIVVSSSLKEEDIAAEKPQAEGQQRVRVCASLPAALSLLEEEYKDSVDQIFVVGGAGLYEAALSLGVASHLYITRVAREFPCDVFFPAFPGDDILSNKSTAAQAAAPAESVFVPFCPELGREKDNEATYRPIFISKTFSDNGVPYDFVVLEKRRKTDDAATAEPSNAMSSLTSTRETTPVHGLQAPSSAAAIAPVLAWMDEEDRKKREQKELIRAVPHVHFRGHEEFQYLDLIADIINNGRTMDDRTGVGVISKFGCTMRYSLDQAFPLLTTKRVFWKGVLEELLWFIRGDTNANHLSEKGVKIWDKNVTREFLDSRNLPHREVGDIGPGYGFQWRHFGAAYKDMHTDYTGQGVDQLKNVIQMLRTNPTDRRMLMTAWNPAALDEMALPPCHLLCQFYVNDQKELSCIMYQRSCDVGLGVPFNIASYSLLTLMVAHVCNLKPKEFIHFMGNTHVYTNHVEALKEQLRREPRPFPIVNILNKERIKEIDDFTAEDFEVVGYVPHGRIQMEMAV
In words: Ligand efficiency at Toxoplasma gondii DHFR-TS. The gist of the method: (§1)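 Computed from the enzyme IC50 substituted for Kd: ΔG = (1.99 cal K^-1 mol^-1)(300 K)(ln IC50)(0.001 kcal/cal), divided by the number of non-hydrogen atoms.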

Test [2] concerns Cryptosporidium hominis. As to the kind of experiment: Ligand efficiency at Cryptosporidium hominis DHFR-TS. The gist of the method:
as §1

The nature of test [3]: Inhibition of Cryptosporidium hominis DHFR-TS expressed in Escherichia coli.
For test [4], the target named is T2, Bifunctional dihydrofolate reductase-thymidylate synthase (Toxoplasma gondii, UniProt Q07422).
T2 sequence (Q07422 whole entry): T1 sequence (whole entry)
In words: Inhibition of Toxoplasma gondii DHFR-TS.

The subject of test [5] is Cryptosporidium hominis. In words: Ligand efficiency at Cryptosporidium hominis DHFR-TS relative to TMP.
The target in test [6] is T1, Bifunctional dihydrofolate reductase-thymidylate synthase (Toxoplasma gondii). In words: Ligand efficiency at Toxoplasma gondii DHFR-TS relative to TMP.

Each structure is given as a SMILES string. Bounds are passed on as bounds.

For `CN(Cc1cnc2nc(N)nc(N)c2n1)c1ccc(C(=O)N[C@@H](CCC(=O)O)C(=O)O)cc1` [METHOTREXATE], the figures for the Activity (in test [1]; in the test on Cryptosporidium hominis [2]) were 0.33 and 0.32, respectively. This compound yielded an IC50 in test [3] of 0.023 µM.
As to `COc1cc(CCc2cnc(N)nc2N)cc(OC)c1OC`, the figures for the IC50 in test [4] and in test [3] were 90.2 µM and over 1000 µM, respectively.
With `COc1cc(Cc2cnc(N)nc2N)cc(OC)c1OC`, the Activity in test [1] was found to be 0.33; in the test with Cryptosporidium hominis [2] it was 0.32.
In test [4], `COc1cc(C(C)C#Cc2cnc(N)nc2N)cc(OC)c1OC` (stereo unspecified) had an IC50 of 3.1 µM.
Consider `COc1cc(C(C)C#Cc2c(C)nc(N)nc2N)cc(OC)c1OC` (stereo unspecified), for which the IC50 was determined as 0.12 µM in test [4] and 0.169 µM in test [3].
In the same order, the values of `COc1cc(C(O)C#Cc2c(C)nc(N)nc2N)cc(OC)c1OC` (stereo unspecified) are 9.1 µM and 141 µM.
Regarding `COc1cc(CC#Cc2cnc(N)nc2N)cc(OC)c1OC`, the values for the Activity (with Cryptosporidium hominis [5]; in test [6]) were 0.24 and 0.28, respectively. The IC50 in test [4] is 21.7 µM; in test [3], 86.1 µM.
For `COc1cc(/C=C/c2cnc(N)nc2N)cc(OC)c1OC`, in test [3], the half-inhibitory concentration (IC50) was over 1000 µM.
In the case of `COc1cc([C@H](C)C#Cc2c(C)nc(N)nc2N)cc(OC)c1OC`, the IC50 in test [4] was found to be 0.013 µM; in test [3] it was 1.91 µM.
With `COc1cc(CC#Cc2c(C)nc(N)nc2N)cc(OC)c1OC`, the Activity was 0.29 in the test on Cryptosporidium hominis [5], 0.35 in test [1], 0.29 with Cryptosporidium hominis [2] and 0.35 in test [6]. In addition, the IC50 in test [4] is 0.88 µM; in test [3] it was 10.2 µM.
Take `COc1cc(C(O)C#Cc2cnc(N)nc2N)cc(OC)c1OC` (stereo unspecified): 194 µM corresponded to half-maximal inhibition in test [3] (IC50).
Turning to `COc1cc(C(C#Cc2cnc(N)nc2N)OC)cc(OC)c1OC` (stereo unspecified), the IC50 in test [4] was found to be 9.8 µM; in test [3] it was 133 µM.
As to `COc1cc([C@@H](C)C#Cc2c(C)nc(N)nc2N)cc(OC)c1OC`, the Activity was determined as 0.41 in the test with Cryptosporidium hominis [5], 0.49 in test [1], 0.41 in the test with Cryptosporidium hominis [2] and 0.49 in test [6]. For the same compound, the 50% inhibitory concentration (IC50) in test [4] is 0.0014 µM; in test [3] it was 0.038 µM.
With `COc1cc(C(C#Cc2c(C)nc(N)nc2N)OC)cc(OC)c1OC` (stereo unspecified), the values for the IC50 in test [4] and in test [3] were 0.55 µM and 5 µM, respectively.
